In ChEMBL document CHEMBL1130328, “Synthesis and pharmacological activity of deltorphin and dermorphin-related glycopeptides” (J Med Chem, 1997):
pIC50, pKi: −log10 of the molar value.

Assays:
[1] = biological target: Delta-type opioid receptor (Rattus norvegicus, UniProt P33533); assay: Opioid receptor delta 1 binding affinity by displacement of radioligand [3H][D-Pen]-enkephalin (DPDPE) from rat brain membrane synaptosomes; type: subcellular
Mu-type opioid receptor = Mu-type opioid receptor (Rattus norvegicus, UniProt P33535); assay: Opioid receptor mu 1 binding affinity by displacement of radioligand [3H][DAla,MePhe,Gly-ol]enkephalin (DAGO) from rat brain membrane synaptosomes; type: subcellular
Sequence of Mu-type opioid receptor (P33535 whole entry): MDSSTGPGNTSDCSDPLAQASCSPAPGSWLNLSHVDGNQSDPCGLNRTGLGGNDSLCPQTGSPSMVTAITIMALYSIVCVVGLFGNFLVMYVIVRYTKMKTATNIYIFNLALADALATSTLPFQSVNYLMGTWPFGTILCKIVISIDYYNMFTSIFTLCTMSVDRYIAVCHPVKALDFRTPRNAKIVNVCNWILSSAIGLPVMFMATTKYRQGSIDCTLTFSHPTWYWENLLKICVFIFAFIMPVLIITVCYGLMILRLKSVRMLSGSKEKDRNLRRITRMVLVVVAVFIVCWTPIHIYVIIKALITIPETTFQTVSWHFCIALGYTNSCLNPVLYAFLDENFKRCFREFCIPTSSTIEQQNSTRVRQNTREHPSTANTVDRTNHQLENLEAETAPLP
Summary of the method: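 Rat brain (male Sprague–Dawley) P2 synaptosomes, preincubated to remove endogenous opioids and washed. Incubated 120 min at 22 °C, 1.6 mg protein, in duplicate, with 0.62 nM [3H]DPDPE (δ) or 0.68 nM [3H]DAGO (μ). Nonspecific binding with 1–2 μM unlabelled ligand. Filtration, scintillation counting. Five to seven concentrations. Ki from IC50 by Cheng–Prusoff, mean ± SE, n = 3–9.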

Cavia porcellus = species: Cavia porcellus; assay: Bioactivity in vitro in guinea pig ileum (GPI) isolated organ preparation; type: functional
Summary of the method: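 Guinea pig ileum segment (2–3 cm) in 20 mL bath with 70 μM hexamethonium and 0.125 μM mepyramine, 95% O2/5% CO2, 36 °C. Transmural stimulation 0.5 ms pulses at 0.1 Hz, 1.5× maximal-twitch voltage. 1 g load, 45 min equilibration, isotonic recording. Dose–response curves run against a reference agonist. Means of six experiments.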

Oryctolagus cuniculus = species: Oryctolagus cuniculus; assay: Bioactivity in vitro in rabbit jejunum (RJ) isolated organ preparation; type: functional
Summary of the method: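 Rabbit jejunum on isotonic transducer under 1 g load, equilibrated 45 min while recording spontaneous activity without washing. Dose–response curves run against a reference agonist. At least four jejunum preparations, each from a different rabbit. Means of six experiments.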

Sequence of Delta-type opioid receptor (P33533 whole entry): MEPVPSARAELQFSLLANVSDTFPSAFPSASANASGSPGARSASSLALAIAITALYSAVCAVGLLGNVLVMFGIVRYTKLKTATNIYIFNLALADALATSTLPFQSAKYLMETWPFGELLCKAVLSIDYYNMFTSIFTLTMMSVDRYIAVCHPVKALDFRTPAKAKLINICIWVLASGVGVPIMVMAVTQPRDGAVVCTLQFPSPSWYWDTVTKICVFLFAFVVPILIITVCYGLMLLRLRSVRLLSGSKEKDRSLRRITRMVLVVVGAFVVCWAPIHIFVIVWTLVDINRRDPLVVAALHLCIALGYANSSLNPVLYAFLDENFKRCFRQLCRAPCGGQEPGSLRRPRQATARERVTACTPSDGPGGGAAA

With `C[C@H](O[C@H]1O[C@@H](CO)[C@H](O)[C@@H](O)[C@@H]1O)[C@H](NC(=O)[C@@H]1CCCN1C(=O)[C@H](Cc1ccc(O)cc1)NC(=O)CNC(=O)[C@H](Cc1ccccc1)NC(=O)[C@@H](C)NC(=O)[C@@H](N)Cc1ccc(O)cc1)C(=O)NCC(N)=O` the pKi [1] was 7.17, the pKi (Mu-type opioid receptor) was 9.54 and the pIC50 (Cavia porcellus) was 8.51.

For `CC(=O)OC[C@@H]1O[C@H](O[C@@H](C)[C@H](NC(=O)[C@@H](NC(=O)[C@@H](NC(=O)[C@H](CC(=O)O)NC(=O)[C@H](Cc2ccccc2)NC(=O)[C@@H](C)NC(=O)[C@@H](N)Cc2ccc(O)cc2)C(C)C)C(C)C)C(=O)NCC(N)=O)[C@@H](OC(C)=O)[C@H](OC(C)=O)[C@H]1OC(C)=O`, the pKi [1] was 8.89, the pKi (Mu-type opioid receptor) was 6.20 and the pIC50 (Oryctolagus cuniculus) was 6.05.

In the case of `CC(=O)OC[C@@H]1O[C@H](O[C@H](C)[C@H](NC(=O)[C@@H]2CCCN2C(=O)[C@H](Cc2ccc(O)cc2)NC(=O)CNC(=O)[C@H](Cc2ccccc2)NC(=O)[C@@H](C)NC(=O)[C@@H](N)Cc2ccc(O)cc2)C(=O)NCC(N)=O)[C@@H](OC(C)=O)[C@H](OC(C)=O)[C@H]1OC(C)=O`, the pKi [1] was 7.06, the pKi (Mu-type opioid receptor) was 9.34 and the pIC50 (Cavia porcellus) was 7.66.

`CC(C)[C@H](NC(=O)[C@H](CC(=O)O)NC(=O)[C@H](Cc1ccccc1)NC(=O)[C@@H](C)NC(=O)[C@@H](N)Cc1ccc(O)cc1)C(=O)N[C@H](C(=O)N[C@H](C(=O)NCC(N)=O)[C@@H](C)O[C@H]1O[C@H](CO)[C@@H](O)[C@H](O)[C@H]1O)C(C)C` showed a pKi [1] of 8.81, a pKi (Mu-type opioid receptor) of 6.24 and a pIC50 (Oryctolagus cuniculus) of 6.00.

Work on `C[C@@H](NC(=O)[C@@H](N)Cc1ccc(O)cc1)C(=O)N[C@@H](Cc1ccccc1)C(=O)N[C@H](C(=O)N[C@@H](Cc1ccc(O)cc1)C(=O)N1CCC[C@H]1C(=O)N[C@@H](CO)C(N)=O)[C@@H](C)O[C@H]1O[C@H](CO)[C@@H](O)[C@H](O)[C@H]1O` yielded a pKi [1] of 5.75, a pKi (Mu-type opioid receptor) of 5.77 and a pIC50 (Cavia porcellus) of 5.47.

Compound `CC(=O)OC[C@H]1O[C@H](O[C@H](C)[C@H](NC(=O)[C@H](Cc2ccccc2)NC(=O)[C@@H](C)NC(=O)[C@@H](N)Cc2ccc(O)cc2)C(=O)N[C@H](C(=O)N[C@H](C(=O)NCC(N)=O)C(C)C)C(C)C)[C@H](OC(C)=O)[C@@H](OC(C)=O)[C@@H]1OC(C)=O` has a pKi [1] of 5.68, a pKi (Mu-type opioid receptor) of 5.82 and a pIC50 (Oryctolagus cuniculus) of under 5.40.

`CC(C)[C@H](NC(=O)[C@@H](NC(=O)[C@@H](NC(=O)[C@H](Cc1ccccc1)NC(=O)[C@@H](C)NC(=O)[C@@H](N)Cc1ccc(O)cc1)[C@@H](C)O[C@H]1O[C@H](CO)[C@@H](O)[C@@H](O)[C@H]1O)C(C)C)C(=O)NCC(N)=O` gave a pKi [1] of 5.02, a pKi (Mu-type opioid receptor) of 5.70 and a pIC50 (Oryctolagus cuniculus) of under 5.40.

For `CC(=O)OC[C@H]1O[C@H](O[C@H](C)[C@H](NC(=O)[C@H](Cc2ccccc2)NC(=O)[C@@H](C)NC(=O)[C@@H](N)Cc2ccc(O)cc2)C(=O)N[C@@H](Cc2ccc(O)cc2)C(=O)N2CCC[C@H]2C(=O)N[C@@H](CO)C(N)=O)[C@H](OC(C)=O)[C@H](OC(C)=O)[C@H]1OC(C)=O`, the pKi [1] was 4.65, the pKi (Mu-type opioid receptor) was 5.36 and the pIC50 (Cavia porcellus) was under 5.40.

Compound `CC(C)[C@H](NC(=O)[C@H](CC(=O)O)NC(=O)[C@H](Cc1ccccc1)NC(=O)[C@@H](C)NC(=O)[C@@H](N)Cc1ccc(O)cc1)C(=O)N[C@H](C(=O)NCC(N)=O)C(C)C` [DELTORPHIN C] has a pIC50 (Oryctolagus cuniculus) of 6.29.

For `C[C@@H](NC(=O)[C@@H](N)Cc1ccc(O)cc1)C(=O)N[C@@H](Cc1ccccc1)C(=O)NCC(=O)N[C@@H](Cc1ccc(O)cc1)C(=O)N1CCC[C@H]1C(=O)N[C@@H](CO)C(N)=O` [DERMORPHIN], the pKi (Mu-type opioid receptor) was 9.55 and the pIC50 (Cavia porcellus) was 8.68.
